OXTR potentiator – human OXTR potentiators, primary screen, fluorescence, CHO-OTR cells, Fluo-8 calcium; AID 2445, 2010; Oxytocin receptor (Homo sapiens), P30559; activation, % at 3 µM; 0.061% of 320,000 active; Fluo-8 calcium fluorescence, potentiator mode; 0% = oxytocin EC15, 100% = EC100;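 active means activation above that plate's cutoff, the mean activation of tested compounds plus 3 SD, cut at about 6.6% in these data, passing the limit was not always enough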;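 further: 100% uses oxytocin at 75 nM as the full agonist control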
Target sequence (P30559 whole entry, looked up): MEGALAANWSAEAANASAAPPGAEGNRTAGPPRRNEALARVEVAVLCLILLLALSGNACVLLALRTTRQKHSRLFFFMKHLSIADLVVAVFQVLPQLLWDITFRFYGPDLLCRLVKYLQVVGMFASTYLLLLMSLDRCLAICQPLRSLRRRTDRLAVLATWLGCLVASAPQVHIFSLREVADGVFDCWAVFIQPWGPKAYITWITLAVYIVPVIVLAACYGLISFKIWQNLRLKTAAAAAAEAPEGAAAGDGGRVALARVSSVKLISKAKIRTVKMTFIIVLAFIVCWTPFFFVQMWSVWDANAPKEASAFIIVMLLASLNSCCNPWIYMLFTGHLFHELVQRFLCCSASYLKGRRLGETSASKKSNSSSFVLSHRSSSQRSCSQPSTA
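Material: human OTR in CHO cells. Compound: 3.0 µM, one dose. Timing: compound 6 min at room temperature before oxytocin, 100 s read. Evaluation: % activation of max/min ratio relative to oxytocin controls. Replication: single well per compound, singlicate. Signal: Fluo-8 calcium dye fluorescence.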
OXTR agonist – human OXTR agonists, primary screen, fluorescence, CHO-OTR cells, Fluo-8 calcium; 0.32% of 320,000 active; activation, % at 3 µM; Fluo-8 calcium fluorescence; normalized: DMSO 0%, oxytocin 100%; Oxytocin receptor (Homo sapiens), P30559;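 active means activation above the mean of all tested compounds plus 3 SD, cutoff set per screening run, cut at about 20% in these data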;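 further: peak over basal fluorescence ratio from a 100 s FLIPR kinetic read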
TAAR1 agonist – human TAAR1 agonists, primary screen, Fluo-8 calcium fluorescence, CHO RD-HGA16 cells; activation, % at 3 µM; AID 624467, 2012; 0.99% of 360,000 active; vehicle wells 0%, saturating PEA agonist 100%;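 active means activation above the mean activation of all test compounds in the run plus 3 SD, cut at about 38% in these data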
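Benchmarks: low control DMSO, high control PEA (EC100); System: CHO RD-HGA16 cells carrying human TAAR1 plus Gα16; Detection: Fluo-8 fluorescence, 5 s baseline then 140 s kinetic read; Schedule: 17-24 h plating, Fluo-8 75 min 37 °C, 30 min RT; Read-out basis: % activation from peak over basal fluorescence ratio, DMSO-to-PEA scaled.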
V1aR counter – agonists of human V1a receptor, primary screen, counter-screen for OXTR agonist project, fluorescence, CHO-V1R cells; activation, % at 3 µM; Vasopressin V1a receptor (Homo sapiens), P37288; 0.25% of 320,000 active; Fluo-8 calcium fluorescence, agonist mode; 0% DMSO, 100% 3 nM vasopressin; AID 2797, 2010;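 active means activation above the mean activation of all tested compounds plus 3 SD, per screening run, cut at about 20% in these data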;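 further: signal is peak over basal fluorescence ratio across a 100 second FLIPR read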
TAAR1 antag – human TAAR1 antagonists, primary screen, Fluo-8 calcium fluorescence, CHO RD-HGA16 cells; Trace amine-associated receptor 1 (Homo sapiens), Q96RJ0; inhibition, % at 3 µM; AID 624466, 2012; 1.5% of 360,000 active; antagonist;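 active means inhibition above a per-plate cutoff, the mean inhibition of test compounds on that plate plus 3 SD, cut at about 49% in these data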;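 further: 0% = DMSO plus EC80 beta-PEA response and 100% = DMSO alone without agonist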
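Test system: hTAAR1-expressing CHO RD-HGA16 cells, Gα16-coupled; Probe or stimulus: EC80 β-phenethylamine stimulus; Compound dosing: single nominal final test compound concentration of 3 µM; Timing: 140 s kinetic read after compound, 140 s after agonist; Signal: Fluo-8 calcium-sensitive fluorescence; Measure: % inhibition of agonist calcium response; Controls: DMSO and EC80 PEA controls.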
The depositor's hits bear a star; ! = repeats disagree. The list is not random: actives were taken first. Their share in the collection is about 2.3%.

`CC(C)NCC#CCOc1ccc(Cl)cc1` gave OXTR potentiator -11, OXTR agonist 1, TAAR1 agonist 1, V1aR counter 0 and TAAR1 antag 9.
`CCN(CC)C(=O)C1c2ccccc2Oc2ccccc21` gave OXTR potentiator -8, OXTR agonist 48*, TAAR1 agonist 6, V1aR counter 64* and TAAR1 antag -10.
Screening Cc1ccc(C(=O)CSc2cc(C)[nH]c(=O)n2)cc1 returned OXTR potentiator -1, OXTR agonist -2, TAAR1 agonist -1, V1aR counter -1 and TAAR1 antag -15.
`CC1(C)S[C@@H]2C(C(=O)OCc3ccccc3)NC(=O)N2C1C(=O)OCc1ccccc1` (some centres undefined) gave OXTR potentiator -10, OXTR agonist 1, TAAR1 agonist 9, V1aR counter 2 and TAAR1 antag 51*.
`C[C@H](O)[C@@H]1CN2CCc3c([nH]c4ccccc34)[C@@H]2C[C@@H]1N(C)C(=S)NCCc1ccccc1` gave TAAR1 agonist 78* and TAAR1 antag 66*.
For Cc1cccc(C)c1NC(=O)C(=O)NCCc1c[nH]c2ccccc12 the results were OXTR potentiator -9, OXTR agonist 16, TAAR1 agonist 46*, V1aR counter 7 and TAAR1 antag 5.
O=S(=O)(Nc1cccc(-c2ccc(N3CCCCCC3)nn2)c1)c1cccc(F)c1 was read as OXTR potentiator -7, OXTR agonist 0, TAAR1 agonist -1, V1aR counter 0 and TAAR1 antag -21.
For CC(=NCC1CCNCC1)C1=C(O)CC(C)(C)CC1=O the results were OXTR potentiator -19, OXTR agonist 1, TAAR1 agonist -2, V1aR counter 0 and TAAR1 antag -18.
Screening O=C(COC(=O)c1cc(Br)ccc1O)Nc1ccc2c(c1)OCCO2 returned OXTR potentiator -8, OXTR agonist 2, TAAR1 agonist 14, V1aR counter 4 and TAAR1 antag 51*.
For C=CCc1cccc2cc(C(=O)N(C)C)c(=O)oc12 the results were OXTR potentiator 0, OXTR agonist 0, TAAR1 agonist -1, V1aR counter 0 and TAAR1 antag 0.
CC(=O)c1cccc(NC(=O)c2ccc(N(C)S(=O)(=O)c3ccc(C)cc3)cc2)c1 was read as OXTR potentiator -10, OXTR agonist 2, TAAR1 agonist 7, V1aR counter 8 and TAAR1 antag 55*.
`COc1cc(-c2cc(C(=O)Nc3cc(S(=O)(=O)N4CCOCC4)ccc3C)c3ccccc3n2)cc(OC)c1OC` gave TAAR1 agonist 17 and TAAR1 antag 49*.
Screening CCOC(=O)N1CCN(S(=O)(=O)N2CCCC(C(=O)NCCc3ccc(Cl)cc3)C2)CC1 (centres undefined) returned OXTR potentiator 0, OXTR agonist 0, TAAR1 agonist 8, V1aR counter 0 and TAAR1 antag -40.
`Cc1ccc(NS(=O)(=O)c2ccc(C3CCCCC3)cc2)cc1` gave OXTR potentiator -12, OXTR agonist 8, TAAR1 agonist 14, V1aR counter 17 and TAAR1 antag 59*.
O=C(COC(=O)C1CCC1)Nc1ccc(Cl)cn1 was read as OXTR potentiator -4, OXTR agonist 2, TAAR1 agonist 1, V1aR counter 5 and TAAR1 antag -15.
For CN(C(=O)CCc1nnc(-c2ccc(-c3ccccc3)cc2)o1)C1CCOCC1 the results were OXTR potentiator -10, OXTR agonist 9, TAAR1 agonist 8, V1aR counter 15 and TAAR1 antag 14.
`CN(C)S(=O)(=O)c1ccc(Nc2ccc(-c3ccc4c(c3)OCCO4)nn2)cc1` gave OXTR potentiator -3, OXTR agonist 3, TAAR1 agonist 16, V1aR counter 2 and TAAR1 antag 49*.
For CC(C)Oc1ccc(CNC(=O)CCC(=O)N2CCSc3ccccc32)cc1 the results were OXTR potentiator -4, OXTR agonist 1, TAAR1 agonist 2, V1aR counter 1 and TAAR1 antag -9.
`O=C(c1ccco1)N1CCN(C(=O)c2ccco2)C1=S` gave TAAR1 agonist -1 and TAAR1 antag -30.
`Cc1cccc(NC(=O)c2cccc(NC(=O)c3ccco3)c2)c1` gave TAAR1 agonist 8 and TAAR1 antag 22.
COc1ccc(NS(=O)(=O)c2ccc(NC(=S)NC(=O)C(C)C)cc2)cc1 was read as OXTR potentiator -22, OXTR agonist 20*, TAAR1 agonist 77*, V1aR counter 24* and TAAR1 antag 20.
`COC(=O)c1cccn(CC(=O)c2ccc(Cl)cc2Cl)c1=O` gave OXTR potentiator -6, OXTR agonist -1, TAAR1 agonist 7, V1aR counter -1 and TAAR1 antag 12.
For O=S(=O)(c1ccc(NC(=S)NCc2ccc(F)cc2)cc1)N1CCOCC1 the results were OXTR potentiator -9, OXTR agonist 9, TAAR1 agonist 44*, V1aR counter 20 and TAAR1 antag 27.
Screening O=C(NN1C(=O)C2C3C=CC(C3)[C@H]2C1=O)c1cccnc1 (some centres undefined) returned OXTR potentiator -6, OXTR agonist 1, TAAR1 agonist 1, V1aR counter 0 and TAAR1 antag -14.
Screening COc1cccc(C2c3[nH]c4ccccc4c3C[C@H]3C(=O)N(c4ccccc4C(=O)N4CCC(C(=O)O)CC4)C(=O)N23)c1 (some centres undefined) returned OXTR potentiator -2, OXTR agonist -1, TAAR1 agonist 1, V1aR counter 0 and TAAR1 antag -8.
`O=[N+]([O-])c1ccc(N2CCN(c3ccc([N+](=O)[O-])cc3CO)CC2)c(CO)c1` gave OXTR potentiator -21, OXTR agonist 19, TAAR1 agonist 12, V1aR counter 16 and TAAR1 antag 53*.
For CC(C)OC(=O)c1c2c(n3ccccc13)C(=O)c1ccccc1C2=O the results were OXTR potentiator -17, OXTR agonist 25*, TAAR1 agonist 40*, V1aR counter 31* and TAAR1 antag 45.
Cc1ccc(NC(=O)CSc2nn(-c3ccccc3)c(=S)s2)cc1S(=O)(=O)N(C)C was read as OXTR potentiator -9, OXTR agonist 10, TAAR1 agonist 10, V1aR counter 10 and TAAR1 antag 51*.
Screening Cc1nn(-c2ccccc2)c2nc(N)c(C#N)c(-c3ccc(O)c(O)c3)c12 returned OXTR potentiator -11, OXTR agonist 4, TAAR1 agonist 8, V1aR counter 5 and TAAR1 antag 51*.

Screening data: PubChem BioAssay, The Scripps Research Institute Molecular Screening Center
